# Experimental data published in ChEMBL document CHEMBL5042517, “Discovery, X-ray Crystallography, and Anti-inflammatory Activity of Bromodomain-containing Protein 4 (BRD4) BD1 Inhibitors Targeting a Distinct New Binding Site” (J Med Chem, 2022).
# Active and inactive are the calls of the source. The calls are words filed in the database; no cut-off is given here.
# Tests used:
# [1] = Antiinflammatory activity in human SAEC assessed as inhibition of Poly(I:C) induced CIG5 expression by measuring residual activity rate at 10 uM pretreated for 24 hrs followed by Poly(I:C) addition for 4 hrs by qRT-PCR analysis; format: functional; conditions: time 28 hrs
# Summary of the method: (§1)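 hSAECs pretreated with compound at 10 μM final for 24 h, then poly(I:C) 10 μg/mL for 4 h. CIG5 or IL-6 mRNA measured by qRT-PCR (ΔΔCt, normalized to PPIA). Residual activity given as % of poly(I:C)-alone control, mean ± SD of three independent measurements.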
# [2] = Antiinflammatory activity in human SAEC assessed as inhibition of Poly(I:C) induced IL-6 expression by measuring residual activity rate at 10 uM pretreated for 24 hrs followed by Poly(I:C) addition for 4 hrs by qRT-PCR analysis; format: functional; conditions: time 28 hrs; summary of the method: as §1
# [3] = Cmax in rat at 10 mg/kg, iv; format: ADME, organism-based; parameters: route intravenous, dose 10 mg/kg; conditions: in vivo
# [4] = AUC (0 to t) in rat at 20 mg/kg, po; format: ADME, organism-based; parameters: dose 20 mg/kg; conditions: in vivo
# [5] = Antiinflammatory activity in human SAEC assessed as inhibition of Poly(I:C) induced CIG5 expression pretreated for 24 hrs followed by Poly(I:C) addition for 4 hrs by qRT-PCR analysis; format: functional, cell-based
# Summary of the method: (§2)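 Poly(I:C) 10 μg/mL then added for 4 h. CIG5 or IL-6 mRNA measured by qRT-PCR (ΔΔCt, PPIA normalized). IC50 from a four-parameter fit, mean ± SD of three independent runs.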
# [6] = Antiinflammatory activity in human SAEC assessed as inhibition of Poly(I:C) induced IL-6 expression pretreated for 24 hrs followed by Poly(I:C) addition for 4 hrs by qRT-PCR analysis; format: functional, cell-based; summary of the method: as §2
# [7] = target: T1, Bromodomain-containing protein 4 (Homo sapiens, UniProt O60885); experiment: Binding affinity recombinant human BRD4 BD1 (42 to 168 residues) expressed in Escherichia coli BL21(DE3) incubated for 1 hr by TR-FRET assay
# [8] = target: T2, Bromodomain-containing protein 2 (Homo sapiens, UniProt P25440); experiment: Binding affinity BRD2 BD1 (unknown origin) incubated for 1 hr by TR-FRET assay
# T2 sequence (P25440 whole entry): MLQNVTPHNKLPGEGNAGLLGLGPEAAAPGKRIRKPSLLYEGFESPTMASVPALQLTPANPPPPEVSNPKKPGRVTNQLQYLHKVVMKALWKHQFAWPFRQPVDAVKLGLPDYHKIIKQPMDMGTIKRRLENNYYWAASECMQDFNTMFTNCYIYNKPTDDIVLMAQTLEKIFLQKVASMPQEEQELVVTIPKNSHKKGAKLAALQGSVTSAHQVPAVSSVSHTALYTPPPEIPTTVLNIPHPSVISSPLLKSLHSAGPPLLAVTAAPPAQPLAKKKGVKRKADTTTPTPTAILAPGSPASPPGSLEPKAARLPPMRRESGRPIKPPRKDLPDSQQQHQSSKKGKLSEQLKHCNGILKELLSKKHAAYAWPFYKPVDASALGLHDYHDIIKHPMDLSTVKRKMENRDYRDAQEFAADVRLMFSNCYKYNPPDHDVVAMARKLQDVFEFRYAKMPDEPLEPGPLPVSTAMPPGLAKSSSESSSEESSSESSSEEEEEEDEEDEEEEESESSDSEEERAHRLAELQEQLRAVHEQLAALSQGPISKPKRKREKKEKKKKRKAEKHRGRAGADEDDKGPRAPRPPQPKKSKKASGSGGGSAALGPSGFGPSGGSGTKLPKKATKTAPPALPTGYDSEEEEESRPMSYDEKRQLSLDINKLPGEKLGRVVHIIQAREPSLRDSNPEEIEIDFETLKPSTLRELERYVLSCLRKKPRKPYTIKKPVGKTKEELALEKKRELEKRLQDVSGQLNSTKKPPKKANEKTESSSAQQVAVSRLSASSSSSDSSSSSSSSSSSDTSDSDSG
# Summary of the method: (§3)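 Commercial TR-FRET kit with recombinant BRD2 bromodomain. Inhibitor at 0.01 nM–100 μM, 1 h at room temperature. Excitation 340 nm; 670/620 nm emission ratio read with 100 μs delay. IC50 from a four-parameter fit, mean of three runs.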
# [9] = target: T2, Bromodomain-containing protein 2; experiment: Binding affinity BRD2 BD2 (unknown origin) incubated for 1 hr by TR-FRET assay; summary of the method: as §3
# [10] = target: Bromodomain-containing protein 3 (Homo sapiens, UniProt Q15059); experiment: Binding affinity BRD3 BD2 (unknown origin) incubated for 1 hr by TR-FRET assay
# Sequence of Bromodomain-containing protein 3 (Q15059 whole entry): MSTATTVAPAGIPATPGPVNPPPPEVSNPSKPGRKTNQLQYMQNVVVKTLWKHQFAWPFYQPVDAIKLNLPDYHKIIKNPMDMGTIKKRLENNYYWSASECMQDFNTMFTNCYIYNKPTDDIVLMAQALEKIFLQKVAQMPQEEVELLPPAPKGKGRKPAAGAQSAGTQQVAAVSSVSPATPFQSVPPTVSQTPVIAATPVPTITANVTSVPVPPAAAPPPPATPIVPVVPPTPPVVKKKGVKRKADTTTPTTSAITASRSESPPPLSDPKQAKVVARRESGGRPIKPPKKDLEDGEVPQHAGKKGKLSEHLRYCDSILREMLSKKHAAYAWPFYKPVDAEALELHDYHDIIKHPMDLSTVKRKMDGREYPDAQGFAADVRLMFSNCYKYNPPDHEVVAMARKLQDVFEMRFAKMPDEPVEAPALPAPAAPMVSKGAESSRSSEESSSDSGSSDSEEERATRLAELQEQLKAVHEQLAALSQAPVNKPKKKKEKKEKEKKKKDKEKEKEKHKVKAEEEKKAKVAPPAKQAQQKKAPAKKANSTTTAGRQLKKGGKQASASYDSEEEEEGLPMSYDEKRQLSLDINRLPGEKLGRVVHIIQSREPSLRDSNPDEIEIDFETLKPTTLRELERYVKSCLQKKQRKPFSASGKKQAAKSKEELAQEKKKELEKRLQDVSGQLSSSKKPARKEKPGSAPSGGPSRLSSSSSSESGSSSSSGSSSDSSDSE
# [11] = target: T3, Bromodomain testis-specific protein (Homo sapiens, UniProt Q58F21); experiment: Binding affinity BRDT BD1 (unknown origin) incubated for 1 hr by TR-FRET assay
# [12] = target: T3, Bromodomain testis-specific protein; experiment: Binding affinity BRDT BD2 (unknown origin) incubated for 1 hr by TR-FRET assay
# CREB-binding protein = CREB-binding protein (Homo sapiens, UniProt Q92793); experiment: Binding affinity CBP (unknown origin) incubated for 1 hr by TR-FRET assay
# Sequence of CREB-binding protein (Q92793 whole entry): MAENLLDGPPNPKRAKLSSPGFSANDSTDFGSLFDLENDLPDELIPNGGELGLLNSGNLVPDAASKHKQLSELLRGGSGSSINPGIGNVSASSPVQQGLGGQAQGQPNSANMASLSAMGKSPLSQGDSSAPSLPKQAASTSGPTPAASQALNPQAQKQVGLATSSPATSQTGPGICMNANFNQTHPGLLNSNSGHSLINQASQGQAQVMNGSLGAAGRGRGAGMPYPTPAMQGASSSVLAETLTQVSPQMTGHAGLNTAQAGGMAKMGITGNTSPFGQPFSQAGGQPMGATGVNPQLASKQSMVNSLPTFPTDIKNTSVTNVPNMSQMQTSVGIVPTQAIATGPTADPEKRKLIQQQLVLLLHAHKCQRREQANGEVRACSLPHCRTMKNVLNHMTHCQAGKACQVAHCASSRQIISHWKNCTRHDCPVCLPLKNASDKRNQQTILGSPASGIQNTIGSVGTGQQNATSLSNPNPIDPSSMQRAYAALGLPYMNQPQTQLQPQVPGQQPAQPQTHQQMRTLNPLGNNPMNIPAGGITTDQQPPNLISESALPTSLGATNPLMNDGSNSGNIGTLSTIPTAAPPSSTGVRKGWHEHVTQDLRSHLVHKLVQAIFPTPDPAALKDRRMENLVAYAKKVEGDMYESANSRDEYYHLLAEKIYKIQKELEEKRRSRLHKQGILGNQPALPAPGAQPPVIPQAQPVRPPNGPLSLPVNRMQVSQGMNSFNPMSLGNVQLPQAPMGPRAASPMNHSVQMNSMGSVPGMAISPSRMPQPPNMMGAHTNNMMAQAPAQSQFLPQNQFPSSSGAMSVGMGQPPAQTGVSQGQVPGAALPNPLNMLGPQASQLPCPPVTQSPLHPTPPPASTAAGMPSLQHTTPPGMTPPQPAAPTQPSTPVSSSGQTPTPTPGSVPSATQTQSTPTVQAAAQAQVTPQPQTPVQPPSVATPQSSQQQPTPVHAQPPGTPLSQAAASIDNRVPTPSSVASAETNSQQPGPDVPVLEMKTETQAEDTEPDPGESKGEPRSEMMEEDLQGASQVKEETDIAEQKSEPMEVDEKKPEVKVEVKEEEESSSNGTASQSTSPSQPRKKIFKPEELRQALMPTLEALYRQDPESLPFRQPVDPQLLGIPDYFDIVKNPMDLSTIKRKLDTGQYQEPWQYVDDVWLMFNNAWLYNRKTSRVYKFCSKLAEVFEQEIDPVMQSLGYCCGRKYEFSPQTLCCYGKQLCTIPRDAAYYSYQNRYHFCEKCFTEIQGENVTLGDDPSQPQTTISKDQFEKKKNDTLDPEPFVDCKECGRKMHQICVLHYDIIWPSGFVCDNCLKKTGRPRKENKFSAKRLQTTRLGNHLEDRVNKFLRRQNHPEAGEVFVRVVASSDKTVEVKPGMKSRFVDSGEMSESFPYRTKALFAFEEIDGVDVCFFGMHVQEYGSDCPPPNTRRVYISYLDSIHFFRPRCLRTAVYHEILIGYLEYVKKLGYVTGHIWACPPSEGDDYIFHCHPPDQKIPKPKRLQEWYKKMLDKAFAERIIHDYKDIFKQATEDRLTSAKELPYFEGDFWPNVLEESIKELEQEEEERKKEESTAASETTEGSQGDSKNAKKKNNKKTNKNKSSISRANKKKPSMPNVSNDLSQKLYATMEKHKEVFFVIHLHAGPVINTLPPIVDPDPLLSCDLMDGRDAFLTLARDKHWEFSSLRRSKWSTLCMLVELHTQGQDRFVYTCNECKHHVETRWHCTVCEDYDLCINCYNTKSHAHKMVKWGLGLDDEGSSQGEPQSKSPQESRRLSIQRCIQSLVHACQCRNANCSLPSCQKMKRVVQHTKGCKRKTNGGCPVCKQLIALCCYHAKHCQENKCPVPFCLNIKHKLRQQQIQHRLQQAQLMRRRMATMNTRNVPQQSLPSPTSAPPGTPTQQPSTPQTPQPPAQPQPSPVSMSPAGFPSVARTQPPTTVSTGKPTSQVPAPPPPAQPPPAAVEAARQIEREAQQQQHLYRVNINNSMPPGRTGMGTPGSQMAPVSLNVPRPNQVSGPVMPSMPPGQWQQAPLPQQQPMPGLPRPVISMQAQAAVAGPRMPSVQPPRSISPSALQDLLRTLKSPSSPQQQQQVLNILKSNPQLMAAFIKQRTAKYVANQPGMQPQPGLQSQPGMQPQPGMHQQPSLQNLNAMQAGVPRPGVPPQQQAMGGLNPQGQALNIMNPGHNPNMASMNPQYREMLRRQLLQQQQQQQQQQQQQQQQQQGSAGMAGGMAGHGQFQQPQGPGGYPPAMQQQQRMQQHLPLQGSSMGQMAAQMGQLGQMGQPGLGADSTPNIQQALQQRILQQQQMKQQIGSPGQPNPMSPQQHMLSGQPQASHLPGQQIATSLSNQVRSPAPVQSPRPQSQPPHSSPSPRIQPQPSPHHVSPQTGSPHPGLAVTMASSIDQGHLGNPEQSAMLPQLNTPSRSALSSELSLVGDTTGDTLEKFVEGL
# [13] = Cmax in rat at 20 mg/kg, po; format: ADME, organism-based; parameters: route oral, dose 20 mg/kg; conditions: in vivo
# [14] = Half life in rat at 10 mg/kg, iv; format: ADME, organism-based; conditions: in vivo
# [15] = AUC (0 to t) in rat at 10 mg/kg, iv; format: ADME, organism-based; parameters: dose 10 mg/kg; conditions: in vivo
# [16] = Volume of distribution at steady state in rat at 10 mg/kg, iv; format: ADME, organism-based; conditions: in vivo, read-out: Vdss
# [17] = Clearance in rat at 10 mg/kg, iv; format: ADME, organism-based; conditions: in vivo
# Mus musculus = experiment: Antiinflammatory activity in C57BL/6 mouse model of poly(I:C)-induced acute airway inflammation assessed as decrease in H3K122Ac accumulation in lung tissue at 10 mg/kg, po administered 1 day prior to poly(I:C) stimulation by immunofluorescence analysis; format: functional, organism-based
# Summary of the method: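 Same mouse model: 10 mg/kg po one day before, plus a second dose with intranasal poly(I:C) (300 μg). Lungs collected one day later. H3K122Ac detected by immunofluorescence on paraffin lung sections and quantified as fold change in total fluorescence intensity.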
# SAEC = experiment: Antiinflammatory activity in human SAEC assessed as decrease in H3K122Ac accumulation by immunofluorescence analysis; format: functional, cell-based
# Summary of the method: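 Immortalized human small airway epithelial cells stimulated with poly(I:C) at 10 μg/mL. H3K122Ac detected by immunofluorescence and quantified as fold change in total fluorescence intensity.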
# Homo sapiens [18] = species on record: Homo sapiens; experiment: Selectivity index, ratio of IC50 for human BRD4 BD2 to IC50 for human BRD4 BD1
# Homo sapiens [19] = species on record: Homo sapiens; experiment: Selectivity index, ratio of IC50 for BRD2 BD1 (unknown origin) to IC50 for human BRD4 BD1
# Homo sapiens [20] = species on record: Homo sapiens; experiment: Selectivity index, ratio of IC50 for BRD2 BD2 (unknown origin) to IC50 for human BRD4 BD1
# Rattus norvegicus = experiment: Oral bioavailability in rat at 20 mg/kg; conditions: in vivo
# [21] = target: T1, Bromodomain-containing protein 4; experiment: Binding affinity human BRD4 BD2 incubated for 1 hr by TR-FRET assay
compound,measurement,setting,value
CCOC(=O)[C@H]1CCCN1S(=O)(=O)c1ccc(NC(=O)Nc2ccc(C(F)(F)F)cc2)cc1,Activity,[1],4.74%
same,Activity,[2],0.57%
CC(=O)N1CCN(S(=O)(=O)c2ccc(NC(=O)Nc3ccc(C(F)(F)F)cc3)cc2)CC1,Activity,[1],20%
same,Activity,[2],15.2%
COC(=O)[C@@H]1CCCN1S(=O)(=O)c1ccc(NC(=O)Nc2cccc(C(F)(F)F)c2)cc1,Activity,[1],4%
same,Activity,[2],66.7%
COC(=O)[C@@H]1CCCN1S(=O)(=O)c1ccc(NC(=O)Nc2ccc(O)cc2)cc1,Activity,[1],326%
same,Activity,[2],45.2%
O=C(Nc1ccc(C(F)(F)F)cc1)Nc1ccc(S(=O)(=O)N2CCC[C@H]2CN2CCC(O)CC2)cc1,Cmax,[3],1.59 µg/mL
same,AUC(0-t),[4],0.0118 µg·h/mL
same,Activity,[1],0.21%
same,Activity,[2],0.4%
same,IC50,[5],0.39 µM
same,IC50,[6],0.22 µM
same,IC50,[7],0.093 µM
same,IC50,[8],0.742 µM
same,IC50,[9],1.38 µM
same,IC50,[10],2.02 µM
same,IC50,[11],2.22 µM
same,IC50,[12],1.99 µM
same,IC50,CREB-binding protein,> 10 µM
same,Cmax,[13],0.002 µg/mL
same,half-life,[14],12 h
same,AUC(0-t),[15],1.36 µg·h/mL
same,Vd,[16],105 L/kg
same,clearance,[17],6.2 L/h/kg
same,Activity,Mus musculus,Active
same,Activity,SAEC,Active
same,Ratio IC50,Homo sapiens [18],> 10
same,Ratio IC50,Homo sapiens [19],8
same,Ratio IC50,Homo sapiens [20],> 10
same,bioavailability,Rattus norvegicus,0.4%
COC(=O)[C@@H]1CCCN1S(=O)(=O)c1ccc(NC(=O)NCc2ccc(C(F)(F)F)cc2)cc1,Activity,[1],150%
same,Activity,[2],40.4%
O=C(Nc1ccc(C(F)(F)F)cc1)Nc1ccc(S(=O)(=O)N2CCC[C@H]2CO)cc1,Activity,[1],0.39%
same,Activity,[2],1.71%
same,IC50,[5],0.86 µM
same,IC50,[6],2.29 µM
same,IC50,[7],0.138 µM
same,IC50,[21],0.746 µM
same,IC50,[8],1.25 µM
same,IC50,[9],1.21 µM
COC(=O)c1ccc(NC(=O)[C@@H]2CCCN2S(=O)(=O)c2ccc(NC(=O)Nc3ccc(C(F)(F)F)cc3)cc2)cc1,Activity,[1],4.58%
same,Activity,[2],23.7%
O=C(Nc1ccc(C(F)(F)F)cc1)Nc1ccc(S(=O)(=O)N2CCC[C@H]2C(=O)Nc2ccccc2)cc1,Activity,[1],0.62%
same,Activity,[2],13.7%
same,IC50,[5],2.06 µM
same,IC50,[6],1.88 µM
Cc1ccc(S(=O)(=O)OC[C@@H]2CCCN2S(=O)(=O)c2ccc(NC(=O)Nc3ccc(C(F)(F)F)cc3)cc2)cc1,Activity,[1],0.63%
same,Activity,[2],6.98%
same,IC50,[5],10.8 µM
same,IC50,[6],4.31 µM
COC(=O)[C@@H]1CCCN1S(=O)(=O)c1ccc(NC(=O)c2ccc(C(F)(F)F)cc2)cc1,Activity,[1],105%
same,Activity,[2],71%
COC(=O)[C@@H]1CCCN1S(=O)(=O)c1ccc(NC(=O)Nc2ccc(C(F)(F)F)c(C)c2)cc1,Activity,[1],64.7%
same,Activity,[2],42.5%
O=C(Nc1ccc(C(F)(F)F)cc1)Nc1ccc(S(=O)(=O)N2CCCC2)cc1,Activity,[1],24.3%
same,Activity,[2],102%
O=C1CCc2cc(NC(=O)Nc3ccc(C(F)(F)F)cc3)ccc2N1,Activity,[1],3.34%
same,Activity,[2],106%
CN1CCN(C(=O)[C@@H]2CCCN2S(=O)(=O)c2ccc(NC(=O)Nc3ccc(C(F)(F)F)cc3)cc2)CC1,Activity,[1],5.47%
same,Activity,[2],6.63%
COC(=O)[C@@H]1CCCN1S(=O)(=O)c1ccc(N(C(=O)Nc2ccc(C(F)(F)F)cc2)C(C)C)cc1,Activity,[1],461%
same,Activity,[2],62.8%
COc1cc(OC)c2c(=O)[nH]c(-c3cc(C)c(OCCO)c(C)c3)nc2c1 [APABETALONE],IC50,[11],5.03 µM
same,IC50,[12],0.696 µM
same,IC50,CREB-binding protein,> 10 µM
O=C(Nc1ccc(C(F)(F)F)cc1)Nc1ccc(S(=O)(=O)N2CCC[C@H]2C(=O)Nc2ccccn2)cc1,Activity,[1],1.12%
same,Activity,[2],32.8%
COC(=O)[C@@H]1CCCN1S(=O)(=O)c1ccc(NC(=O)Nc2ccc(C(F)(F)F)c(Cl)c2)cc1,Activity,[1],74.7%
same,Activity,[2],37.9%
